From PubChem BioAssay
HCV NS3 hel inh: inhibitors of HCV NS3 helicase, primary screen, biochemical, Cy5 molecular beacon fluorescence; NS3 helicase DNA unwinding; actives 0.56% (n = 290,000); Hepatitis C virus NS3 helicase; AID 1800, 2009; inhibition, % at 10.9 µM;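 active = inhibition above the mean of all tested compounds plus 3 SD, set per campaign, cut at about 35% in these data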
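Test system: hepatitis C virus NS3 helicase domain fragment enzyme. Also added: annealed dual-labelled DNA beacon duplex, ATP-started. Timing: 60 min unwinding reaction at 25 °C after ATP addition. Technique: Cy5 fluorescence. Measure: % inhibition of unwinding.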
core dimer inh: inhibitors of HCV core protein dimerization, primary screen, biochemical, TR-FRET, high-throughput; TR-FRET GST/Flag-core106 dimerization, 1536-well; inhibition, % at 5 µM; actives 0.33% (n = 300,000);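 active = inhibition above the mean of all tested compounds plus 3 SD, set per screening campaign, cut at about 45% in these data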
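Material: GST/Flag-tagged HCV core106 proteins. Incubation: 4 h, 22.5 °C incubation. Read-out basis: inhibition (%) from 671 over 617 nm ratio. Measured by: TR-FRET, excitation 340 nm, emission 617 and 671 nm.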
PHOSPHO1 block: PubChem AID 1565; Phosphoethanolamine/phosphocholine phosphatase (Homo sapiens), Q8TCT1; recombinant PHOSPHO1, absorbance phosphatase assay; inhibition, % at 13.3 µM; actives 1.1% (n = 290,000); in the data active = inhibition above about 60%
Target sequence (Q8TCT1 whole entry, looked up): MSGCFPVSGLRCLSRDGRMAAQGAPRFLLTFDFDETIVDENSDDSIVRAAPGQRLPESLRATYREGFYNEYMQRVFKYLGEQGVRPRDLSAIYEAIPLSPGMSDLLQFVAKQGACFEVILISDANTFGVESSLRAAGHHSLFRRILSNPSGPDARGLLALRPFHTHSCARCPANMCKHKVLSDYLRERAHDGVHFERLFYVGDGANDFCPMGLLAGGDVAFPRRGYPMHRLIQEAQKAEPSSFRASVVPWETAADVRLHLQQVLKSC
UBC9 SUMO inh: inhibitors of in vitro SUMOylation cascade, primary screen, biochemical, HTRF, uHTS; SUMO-conjugating enzyme UBC9 (Homo sapiens), P63279; HTRF SUMOylation assay, SAE1/SAE2 + UBC9; inhibition, % at 35 µM; actives 0.36% (n = 290,000); in the data active = inhibition above about 50%, passing the limit was not always enough
Target sequence (P63279 whole entry, looked up): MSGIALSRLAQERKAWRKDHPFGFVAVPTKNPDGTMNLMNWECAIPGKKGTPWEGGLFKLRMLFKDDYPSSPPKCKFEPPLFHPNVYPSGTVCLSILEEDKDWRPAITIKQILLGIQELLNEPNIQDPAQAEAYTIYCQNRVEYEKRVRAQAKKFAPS
IMP-1 inh: IMP-1 metallo-beta-lactamase inhibitors, primary screen, biochemical, epi-absorbance readout, Pseudomonas aeruginosa enzyme; purified IMP-1, nitrocefin hydrolysis, epi-absorbance fluorescence; inhibition, % at 5.6 µM; actives 0.45% (n = 290,000);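 active = inhibition above the mean plus 3 SD of all compounds in the same screening run, cut at about 4.5% in these data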
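Assay system: purified recombinant IMP-1 beta-lactamase. Input: IMP-1 0.2 nM before substrate addition. Buffer or medium: Zinc- and detergent-supplemented HEPES buffer, pH 7.1. Schedule: 25 °C, 15 min preincubation, 25 min reaction. Signal: Epi-absorbance fluorescence, 480 nm excitation, 530 nm emission. Evaluation: percent inhibition from optical density relative to buffer-blank wells.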
VIM-2 inh: VIM-2 metallo-beta-lactamase inhibitors, primary screen, biochemical, epi-absorbance readout, Pseudomonas aeruginosa enzyme; purified VIM-2, nitrocefin hydrolysis, epi-absorbance fluorescence; inhibition, % at 5.6 µM; actives 0.89% (n = 290,000); AID 1527, 2009;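 active = inhibition above the mean of all tested compounds plus 3 SD, cutoff set per screening run, cut at about 7.5% in these data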;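 also: red hydrolysis product quenches plate fluorescence so inhibitors raise well fluorescence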
Hits are given with their value; 0 = inactive; - = not tested or not shown. The list is not random: actives were taken first. Their share in the collection is about 3.1%.

SMILES	HCV NS3 hel inh	core dimer inh	PHOSPHO1 block	UBC9 SUMO inh	IMP-1 inh	VIM-2 inh
O=C(CSc1ccccn1)N1CCN(c2ccccc2)CC1	0	0	0	0	0	0
COCCn1c(C)cc(C2=NNC(=Nc3ccccc3)SC2)c1C	0	0	102	0	0	0
Cc1ccc(S(=O)(=O)N2CCN(c3ccnc4cc(Cl)ccc34)CC2)cc1C	0	0	0	0	0	0
COc1ccc(N2CCC(CNS(=O)(=O)c3cccc(C(F)(F)F)c3)C2)cc1 (stereo unspecified)	0	0	79	0	0	0
O=C(NC12CC3CC(CC(C3)C1)C2)c1ccc(N2CCNCC2)c([N+](=O)[O-])c1	0	0	0	0	0	0
N#CCCN1CCN(C(=S)c2ccc(-c3ccc(Cl)c(Cl)c3)o2)CC1	0	0	67	0	0	0
CCOc1ccc(C2C(C#N)=C(N)SC(N)=C2C#N)cc1OCC	-	58	0	0	-	-
CC1=Nc2ccccc2/C1=C/c1c(N)n2c(S(=O)(=O)C(C)C)nsc2nc1=O	0	0	0	0	0	0
CC(C)n1c(-c2ccc(C(C)(C)C)cc2)n[nH]c1=S	0	0	99	0	0	0
CC(=O)c1sc2nsc(SCCN3CCCCC3)c2c1N	0	0	70	0	0	0
COc1cccc2c1C(=O)c1ccc3ccccc3c1C2=O	0	0	87	0	13	0
Cc1cccc(Nc2nc(-c3cccs3)cs2)n1	0	0	0	0	0	0
O=C(CSc1ncn(-c2ccccc2)n1)Nc1ccc2c(c1)OCCO2	0	0	62	0	0	0
Cc1ccc(/C=N\NC(=O)/C(=C\Nc2nccc(C)n2)NC(=O)c2ccccc2)cc1	0	0	0	0	0	0
CCC(=O)Nc1cc2nn(-c3ccc(C)cc3)nc2cc1C	0	0	63	0	0	0
COC(=O)c1ccc(COc2ccccc2/C=N/Nc2cccc(C(=O)O)c2)cc1	0	-	0	0	0	0
CC(C)(C)CC(=O)NCc1cccs1	0	0	60	0	0	0
C/C(=N/NC(N)=S)c1cc2ccc(O)cc2oc1=O	0	0	0	0	0	0
CCC(C)Sc1nc2c(c(=O)[nH]c(=O)n2C)n1Cc1ccc(Cl)cc1 (stereo unspecified)	0	0	0	0	0	0
Cc1ccc(NC(=O)C(=O)NCCN2CCN(S(C)(=O)=O)CC2)cc1C	0	0	61	0	0	0
CCCn1c(SCc2cc(=O)oc3ccc4ccccc4c23)n[nH]c1=O	0	0	92.3	0	0	0
CCOC(=O)c1sc(N2C(=O)C(O)=C(C(=O)c3ccc(C)o3)C2c2cccc([N+](=O)[O-])c2)nc1C (stereo unspecified)	0	0	-	0	0	0
CC(C)Sc1nc2c(c(=O)[nH]c(=O)n2C)n1Cc1ccc(Cl)cc1	0	0	84	0	0	0
N#Cc1c(NC(=O)c2ccc(Br)o2)n(-c2ccccc2)c2nc3ccccc3nc12	0	0	0	95	0	0
CCOc1ccccc1C1C(C#N)=C(N)SC(N)=C1C#N	0	0	70	0	0	0
SMILES	HCV NS3 hel inh	core dimer inh	PHOSPHO1 block	UBC9 SUMO inh	IMP-1 inh	VIM-2 inh
CC(CN1C(C)CCCC1C)OC(=O)c1ccc(Cl)cc1Cl (stereo unspecified)	0	0	0	0	0	0
COc1c(C)oc2cc(O)ccc2c1=O	0	0	0	50	0	0
O=C(NC(=S)Nc1ccc(S(=O)(=O)N2CCCCC2)cc1)c1ccc(Cl)cc1	0	0	0	0	0	0
CC1(C)OC(=O)C(=CNn2cnc3ccccc3c2=O)C(=O)O1	0	0	63	0	0	0
CCCCC1(C(=O)OCC)CC(CSC(=N)N)OC1=O (stereo unspecified)	0	0	0	0	0	0
Cc1ccccc1C(=O)NNC(=S)NC(=O)c1ccc(Cl)cc1Cl	0	0	100	0	0	0
Cc1nnc(NC(=O)c2cc(-c3ccco3)nc3ccccc23)s1	-	78	-	-	-	-
O=S(=O)(Nc1c(S(=O)(=O)c2ccccc2)c2nc3ccccc3nc2n1C1CCCCC1)c1ccccc1	0	0	0	98.9	0	0
COc1ccc(Cl)cc1C(=O)NC(=S)Nc1cc(-c2nc3ccccc3[nH]2)ccc1C	0	47	0	0	0	0
CC(C)(C)n1nc2c(c1NC(=O)c1cccc(Cl)c1)CS(=O)(=O)C2	0	0	65	0	0	0
CN(C(=O)CSc1nc2[nH]ncc2c(=O)[nH]1)c1ccccc1	-	0	-	-	-	-
O=c1ccc(-c2ccccc2)no1	0	0	0	0	0	0
COc1ccc(N2CCC(CNC(=S)Nc3cccc(C)c3)C2)cc1 (stereo unspecified)	0	0	0	0	0	0
COc1ccc(/C=C/C(=O)OCc2cc(=O)n3c(n2)sc2ccccc23)cc1	0	0	0	0	0	0
Cn1c(SC2C(=O)CC(C)(C)CC2=O)nnc1-c1ccco1	0	0	0	0	0	0
CCOc1ccc(C2C(C#N)=C(N)SC(N)=C2C#N)cc1OC	0	57	0	0	0	0
O=C(NNc1cc(N2CCOCC2)nc(N2CCOCC2)n1)c1ccc(Cl)cc1Cl	0	0	0	85.5	0	0
Nc1c(Cl)ncnc1NCCc1ccc(O)cc1	0	0	0	0	0	0
Fc1ccc(-n2cc(CNCCc3cccnc3)c(-c3ccccc3Cl)n2)cc1	0	0	0	0	0	0
CCCC(=O)Nc1ccc(Cl)c(NC(=O)c2ccc([N+](=O)[O-])cc2Cl)c1	0	0	0	0	0	0
COc1ccc(-c2nnc(-c3cccnc3)o2)cc1OC	0	0	0	0	0	0
O=C(c1cc(COc2ccc3ncccc3c2)on1)N1CCC(O)CC1	0	0	62	0	0	0
CN(C)CCCNCCCCNC(=O)/C=N/O	0	0	0	0	0	0
CCC(C)(C)NC(=O)C(c1ccc(C)o1)N(Cc1cccs1)C(=O)Cn1nnc2ccccc21 (stereo unspecified)	0	0	0	0	10.0	0
COc1nc(-c2ccc(Cl)cc2)ccc1-c1noc(-c2ccco2)n1	0	0	80.4	0	0	0
CCOC(=O)c1c(C)[nH]c(C(=O)OCC(=O)c2ccc3c(c2)NC(=O)CO3)c1C	-	0	-	-	-	-
O=C(CSc1nnc(NC(=O)c2ccccc2F)s1)Nc1ccccc1F	0	0	0	0	0	0
